Data reported in ChEMBL document CHEMBL4428077, “Synthesis and Biological Evaluation of N-((1-(4-(Sulfonyl)piperazin-1-yl)cycloalkyl)methyl)benzamide Inhibitors of Glycine Transporter-1” (J Med Chem, 2016).
Values belong to the compound of their own block, whether it stands above or below them.

Columns and labels:
[1] = Drug level in Sprague-Dawley rat CSF at 10 mg/kg, po qd for 5 days measured 2 hrs post last dose by LC-MS/MS analysis; format: ADME, organism-based, Cerebrospinal fluid; settings: read-out: Drug uptake
Outline: (§1)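 Drug-naive Sprague−Dawley rats (n = 5/group) were dosed orally once daily for 5 days in 5% Solutol plus 20% Captisol in 25 mM PBS, pH 2, and sacrificed 2 h after the last dose. Drug was measured in CSF, brain and plasma; mean ± SEM.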

[2] = Drug level in Sprague-Dawley rat plasma at 30 mg/kg, po measured 2 hrs post dose by LC-MS/MS analysis; format: ADME, organism-based
Outline: (§2)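 Drug-naive Sprague−Dawley rats (n = 4−5/group) were dosed orally once in 5% Solutol plus 20% Captisol in 25 mM PBS, pH 2, and euthanized 2 h later by CO₂. CSF was drawn from the cisterna magna. Drug was measured in CSF, brain and plasma; data as mean ± SEM.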

[3] = Drug level in Sprague-Dawley rat plasma at 100 mg/kg, po measured 2 hrs post dose by LC-MS/MS analysis; format: ADME, organism-based; outline: as §2
Rattus norvegicus [4] = assay: In vivo inhibition of glycine transporter-1 in Sprague-Dawley rat assessed as CSF glycine level at 100 mg/kg, po measured 2 hrs post dose by LC-MS/MS analysis relative to control; format: functional; set-up: scale not given: the % may be the effect or the level left
Outline: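 Drug-naive Sprague-Dawley rats, n = 5 per group, given acute oral doses of 0.4-160.9 μmol/kg (0.3-100 mg/kg). Vehicle was Solutol 5% in 20% Captisol / 25 mM PBS, pH 2. Killed 2 h post-dose. CSF glycine was quantified by LC-MS/MS with a deuterated-glycine standard and expressed as % vehicle control, mean ± SEM. Two-way ANOVA with Tukey test.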

[5] = Drug level in Sprague-Dawley rat brain at 100 mg/kg, po measured 2 hrs post dose by LC-MS/MS analysis; format: ADME, organism-based; settings: read-out: Drug uptake; outline: as §2
[6] = Drug level in Sprague-Dawley rat CSF at 1 mg/kg, po qd for 5 days measured 2 hrs post last dose by LC-MS/MS analysis; format: ADME, organism-based, Cerebrospinal fluid; settings: read-out: Drug uptake; outline: as §1
[7] = Drug level in Sprague-Dawley rat plasma at 1 mg/kg, po qd for 5 days measured 2 hrs post last dose by LC-MS/MS analysis; format: ADME, organism-based; outline: as §1
[8] = Drug level in Sprague-Dawley rat plasma at 3 mg/kg, po qd for 5 days measured 2 hrs post last dose by LC-MS/MS analysis; format: ADME, organism-based; outline: as §1
Rattus norvegicus [9] = assay: In vivo inhibition of glycine transporter-1 in Sprague-Dawley rat assessed as CSF glycine level at 1 mg/kg, po qd for 5 days measured 2 hrs post last dose by LC-MS/MS analysis relative to control; format: functional; set-up: scale not given: the % may be the effect or the level left
Outline: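 Drug-naive Sprague-Dawley rats, n = 5 per group, dosed orally once daily for 5 days with vehicle or 1.6, 4.8 or 16.1 μmol/kg. Vehicle was 5% Solutol / 20% Captisol in 25 mM PBS, pH 2. Killed 2 h or 48 h after the last dose. CSF glycine was expressed as % of vehicle control (vehicle 2 h post last dose), mean ± SEM. Two-way ANOVA with Tukey test.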

[10] = Drug level in cynomolgus monkey CSF at 10 mg/kg, po measured at 24 hrs post dose by LC-MS/MS analysis; format: ADME, organism-based, Macaca fascicularis, Cerebrospinal fluid; settings: read-out: Drug uptake
Outline: (§3)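 Cynomolgus monkeys (n = 3/group) fitted with subcutaneous CSF ports were dosed orally at 0.4−15.7 μmol/kg in 5% Solutol plus 20% Captisol in 25 mM PBS, pH 2. CSF (about 0.30 mL) and blood were sampled predose and at 0.5, 1, 2, 3, 4, 8, 12 and 24 h. Quantitation limit 1.0 ng/mL; mean ± SD.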

[11] = Drug level in po dosed Sprague-Dawley rat plasma measured 2 hrs post dose by LC-MS/MS analysis; format: ADME, organism-based; settings: in vivo
[12] = Drug level in cynomolgus monkey plasma at 10 mg/kg, po measured at 8 hrs post dose by LC-MS/MS analysis; format: ADME, organism-based, Macaca fascicularis
[13] = Total clearance in Sprague-Dawley rat at 10 mg/kg, po or 2 mg/kg, iv administered as single dose measured up to 24 hrs post dose by LC-MS/MS analysis; format: ADME, organism-based; settings: in vivo
Outline: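 Groups of three drug-naive adult male Sprague–Dawley rats, single dose: IV 3.1 μmol/kg in 5% DMSO/10% Solutol in saline (5 mL/kg), or PO 15.7 μmol/kg in 5% Solutol/10% Captisol in 25 mM PBS adjusted to pH 2 with HCl. Plasma concentration–time data give the parameters; mean ± SD.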

[14] = Drug level in cynomolgus monkey CSF at 10 mg/kg, po measured at 12 hrs post dose by LC-MS/MS analysis; format: ADME, organism-based, Macaca fascicularis, Cerebrospinal fluid; settings: read-out: Drug uptake; outline: as §3
[15] = Tmax in cynomolgus monkey plasma at 5 mg/kg, po by LC-MS/MS analysis; format: ADME, organism-based, Macaca fascicularis
Outline: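 Three female cynomolgus monkeys per group, single dose: IV 1.5 μmol/kg in 5% DMSO/10% Solutol in saline, pH 6.5 (2 mL/kg), or PO 7.8 μmol/kg in 5% Solutol in 20% Captisol, 25 mM PBS, pH 2 (5 mL/kg). Parameters come from plasma concentration–time data; mean ± SD.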

[16] = Drug level in cynomolgus monkey plasma at 10 mg/kg, po measured at 0.5 hr post dose by LC-MS/MS analysis; format: ADME, organism-based, Macaca fascicularis; outline: as §3
Cynomolgus monkey [17] = assay: In vivo inhibition of glycine transporter-1 in po dosed cynomolgus monkey assessed as increase in CSF glycine level measured up to 24 hrs post dose by LC-MS/MS analysis; format: functional, Macaca fascicularis
Outline: (§4)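 Cynomolgus monkeys, n = 3 per group, given oral doses of 0.4, 1.5, 4.7 or 15.7 μmol/kg. Vehicle was 5% Solutol / 20% Captisol in 25 mM PBS, pH 2. CSF (about 0.30 mL) was drawn through subcutaneous ports with a sterile Huber needle predose and at 0.5, 1, 2, 3, 4, 8, 12 and 24 h. Matched blood was taken at each time. Mean ± SD.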

[18] = Apparent terminal half life in cynomolgus monkey plasma at 1 mg/kg, iv or 5 mg/kg, po by LC-MS/MS analysis; format: ADME, organism-based, Macaca fascicularis; settings: read-out: betat1/2(app) (converted)
Outline: (§5)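 Single-dose PK in female cynomolgus monkeys, n = 3 per group: 1.5 μmol/kg IV in 5% DMSO/10% Solutol in saline, pH 6.5 (2 mL/kg), or 7.8 μmol/kg PO in 5% Solutol in 20% Captisol, 25 mM PBS, pH 2 (5 mL/kg). Plasma parameters reported as mean ± SD.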

[19] = Cmax in Sprague-Dawley rat plasma at 10 mg/kg, po administered as single dose by LC-MS/MS analysis; format: ADME, organism-based; set-up: dose 10 mg/kg, route oral
Outline: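 Single-dose PK in drug-naive adult male Sprague−Dawley rats, n = 3 per group: 3.1 μmol/kg IV in 5% DMSO/10% Solutol in saline (5 mL/kg), or 15.7 μmol/kg PO in 5% Solutol/10% Captisol in 25 mM PBS, pH adjusted to 2 with HCl. Plasma parameters reported as mean ± SD.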

[20] = AUClast in cynomolgus monkey plasma at 1 mg/kg, iv or 5 mg/kg, po measured up to 12 or 24 hrs post dose by LC-MS/MS analysis; format: ADME, organism-based, Macaca fascicularis; outline: as §5
[21] = Drug level in cynomolgus monkey plasma at 10 mg/kg, po measured at 1 hr post dose by LC-MS/MS analysis; format: ADME, organism-based, Macaca fascicularis; outline: as §3
Cynomolgus monkey [22] = assay: In vivo inhibition of glycine transporter-1 in cynomolgus monkey assessed as CSF glycine level at 10 mg/kg, po measured up to 24 hrs post dose by LC-MS/MS analysis relative to control; format: functional, Macaca fascicularis; set-up: scale not given: the % may be the effect or the level left; outline: as §4

concentration at 2 h [1]: 1.9 nM
concentration at 2 h [2]: 490 nM
concentration at 2 h [3]: 334 nM
concentration at 2 h [5]: 46.3 nM
concentration at 2 h [6]: 1 nM
concentration at 2 h [7]: 38.2 nM
concentration at 2 h [8]: 122 nM
Compound: Cl.Cn1cc(S(=O)(=O)N2CCN(C3(CNC(=O)c4ccc(C(F)(F)F)cc4Cl)CCC(F)(F)CC3)CC2)nn1
Activity (Rattus norvegicus [4]): 329.1%
Activity (Rattus norvegicus [9]): 188%

concentration at 24 h [10]: 1.2 ng/mL
Drug uptake [11]: Dose-dependent effect
concentration at 8 h [12]: 156 ng/mL
clearance [13]: 23.3 mL/min/kg
concentration at 12 h [14]: 5 ng/mL
Tmax [15]: 1.67 h
concentration at 0.5 h [16]: 67.9 ng/mL
half-life [18]: 376 min
Cmax [19]: 352 ng/mL
AUC(0-t) at 24 h [20]: 690 ng·h/mL
concentration at 1 h [21]: 203 ng/mL
Compound: CC(NC(=O)c1ccc(C(F)(F)F)cc1Cl)C1(N2CCN(S(=O)(=O)c3cn(C)nn3)CC2)CCC(F)(F)CC1.Cl (single isomer, unassigned; (+))
ED200 (Cynomolgus monkey [17]): 4.7 to 15.7 µmol/kg
Activity (Cynomolgus monkey [22]): >300%
